# Assay results reported in PMC9532722 (Acta Pharmaceutica Sinica. B, 2022).
# Where “and” joins values, the source holds several entries; their conditions need not be identical. Identical values can stand only once. Like-named read-outs stand apart in the source and are kept apart here.
# Assays:
# [1] = system: persistent AF canine model; assay: Anti-atrial fibrillatory effect in persistent AF canine model; format: in vivo, beagle dogs
# [2] = system: canine model of paroxysmal AF; details: basic pacing cycle length of 200 ms; cited from earlier work
# [3] = system: persistent AF canine model; assay: Proarrhythmic risk; format: in vivo, beagle dogs; details: 3 mg/kg i.v.; for peak increment of STVQT: at 3 h (dronedarone), 9 h (poyendarone), 1 h (amiodarone), n = 4
# [4] = Effective permeability by PAMPA; format: physicochemical; details: pH 7.4
# human NaV1.5 channel = human NaV1.5 channel (Homo sapiens, UniProt Q14524); assay: Whole-cell patch clamp, NaV1.5 peak current in transfected HEK293FT cells; format: cell-based
# Sequence of human NaV1.5 channel (Q14524 whole entry): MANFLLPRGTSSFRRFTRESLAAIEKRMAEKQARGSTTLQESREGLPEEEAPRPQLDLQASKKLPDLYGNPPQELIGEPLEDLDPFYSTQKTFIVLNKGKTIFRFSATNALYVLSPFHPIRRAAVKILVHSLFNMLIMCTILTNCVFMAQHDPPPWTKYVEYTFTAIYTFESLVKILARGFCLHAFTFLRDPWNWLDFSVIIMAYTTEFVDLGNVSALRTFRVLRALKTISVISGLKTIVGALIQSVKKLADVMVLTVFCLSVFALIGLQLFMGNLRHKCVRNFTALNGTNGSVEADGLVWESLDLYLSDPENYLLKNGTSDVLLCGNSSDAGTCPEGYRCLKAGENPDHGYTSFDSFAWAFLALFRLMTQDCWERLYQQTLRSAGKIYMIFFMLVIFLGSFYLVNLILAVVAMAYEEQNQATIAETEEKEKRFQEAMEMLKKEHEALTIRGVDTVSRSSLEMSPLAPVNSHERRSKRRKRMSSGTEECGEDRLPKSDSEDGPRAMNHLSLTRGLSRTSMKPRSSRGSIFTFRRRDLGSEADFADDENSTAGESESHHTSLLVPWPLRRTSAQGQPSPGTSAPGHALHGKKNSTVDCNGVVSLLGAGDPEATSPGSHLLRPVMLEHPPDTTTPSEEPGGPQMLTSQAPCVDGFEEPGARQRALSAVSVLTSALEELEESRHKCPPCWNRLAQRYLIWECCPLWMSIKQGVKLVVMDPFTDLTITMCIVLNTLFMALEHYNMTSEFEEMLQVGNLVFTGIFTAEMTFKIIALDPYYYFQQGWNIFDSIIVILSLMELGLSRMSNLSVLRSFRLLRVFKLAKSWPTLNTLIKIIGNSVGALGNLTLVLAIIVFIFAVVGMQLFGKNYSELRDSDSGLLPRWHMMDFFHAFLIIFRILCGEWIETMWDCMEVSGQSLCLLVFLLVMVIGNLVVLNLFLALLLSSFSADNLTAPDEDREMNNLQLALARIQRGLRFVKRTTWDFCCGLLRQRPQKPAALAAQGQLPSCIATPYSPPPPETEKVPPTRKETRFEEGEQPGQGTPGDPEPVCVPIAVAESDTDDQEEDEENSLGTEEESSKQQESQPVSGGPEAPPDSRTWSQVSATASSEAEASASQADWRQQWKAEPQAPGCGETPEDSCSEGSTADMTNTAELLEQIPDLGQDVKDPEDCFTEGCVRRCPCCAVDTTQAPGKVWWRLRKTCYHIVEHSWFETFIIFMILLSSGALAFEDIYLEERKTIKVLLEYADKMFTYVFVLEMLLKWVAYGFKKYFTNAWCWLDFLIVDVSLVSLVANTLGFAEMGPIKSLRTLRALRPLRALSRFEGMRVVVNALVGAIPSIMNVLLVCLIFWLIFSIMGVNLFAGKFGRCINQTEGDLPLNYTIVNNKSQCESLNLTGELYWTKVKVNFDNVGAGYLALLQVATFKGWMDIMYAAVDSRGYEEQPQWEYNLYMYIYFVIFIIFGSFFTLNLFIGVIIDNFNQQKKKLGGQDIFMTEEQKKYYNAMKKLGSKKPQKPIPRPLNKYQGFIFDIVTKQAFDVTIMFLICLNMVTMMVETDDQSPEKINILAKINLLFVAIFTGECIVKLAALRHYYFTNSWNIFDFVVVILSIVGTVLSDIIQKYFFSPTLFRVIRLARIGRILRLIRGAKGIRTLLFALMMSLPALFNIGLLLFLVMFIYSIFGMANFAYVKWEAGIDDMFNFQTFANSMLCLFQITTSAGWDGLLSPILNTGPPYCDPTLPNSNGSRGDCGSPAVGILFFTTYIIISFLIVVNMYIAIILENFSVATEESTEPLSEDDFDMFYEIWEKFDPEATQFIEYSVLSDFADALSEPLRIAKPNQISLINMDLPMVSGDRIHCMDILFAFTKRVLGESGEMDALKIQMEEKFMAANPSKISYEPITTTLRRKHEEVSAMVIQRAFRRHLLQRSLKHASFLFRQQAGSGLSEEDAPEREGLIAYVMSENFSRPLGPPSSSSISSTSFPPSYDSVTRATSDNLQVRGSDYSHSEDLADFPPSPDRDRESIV
# Outline: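 HEK293FT cells grown in DMEM with 10% FBS at 37 °C, 5% CO2. Co-transfected with human NaV1.5 and β1-subunit plasmids; replated on coated coverslips 24 h before recording. Peak INa measured by whole-cell voltage clamp with test compound at 1–10 μmol/L: 5–6 kHz filter, >70% series-resistance compensation, P/4 leak subtraction. IC50 from variable-slope log(inhibitor)–response fit.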
# hKV11.1 (hERG) channel = hKV11.1 (hERG) channel (Homo sapiens, UniProt Q12809); assay: Whole-cell patch clamp, KV11.1 tail current in transfected HEK293FT cells; format: cell-based
# Sequence of hKV11.1 (hERG) channel (Q12809 whole entry): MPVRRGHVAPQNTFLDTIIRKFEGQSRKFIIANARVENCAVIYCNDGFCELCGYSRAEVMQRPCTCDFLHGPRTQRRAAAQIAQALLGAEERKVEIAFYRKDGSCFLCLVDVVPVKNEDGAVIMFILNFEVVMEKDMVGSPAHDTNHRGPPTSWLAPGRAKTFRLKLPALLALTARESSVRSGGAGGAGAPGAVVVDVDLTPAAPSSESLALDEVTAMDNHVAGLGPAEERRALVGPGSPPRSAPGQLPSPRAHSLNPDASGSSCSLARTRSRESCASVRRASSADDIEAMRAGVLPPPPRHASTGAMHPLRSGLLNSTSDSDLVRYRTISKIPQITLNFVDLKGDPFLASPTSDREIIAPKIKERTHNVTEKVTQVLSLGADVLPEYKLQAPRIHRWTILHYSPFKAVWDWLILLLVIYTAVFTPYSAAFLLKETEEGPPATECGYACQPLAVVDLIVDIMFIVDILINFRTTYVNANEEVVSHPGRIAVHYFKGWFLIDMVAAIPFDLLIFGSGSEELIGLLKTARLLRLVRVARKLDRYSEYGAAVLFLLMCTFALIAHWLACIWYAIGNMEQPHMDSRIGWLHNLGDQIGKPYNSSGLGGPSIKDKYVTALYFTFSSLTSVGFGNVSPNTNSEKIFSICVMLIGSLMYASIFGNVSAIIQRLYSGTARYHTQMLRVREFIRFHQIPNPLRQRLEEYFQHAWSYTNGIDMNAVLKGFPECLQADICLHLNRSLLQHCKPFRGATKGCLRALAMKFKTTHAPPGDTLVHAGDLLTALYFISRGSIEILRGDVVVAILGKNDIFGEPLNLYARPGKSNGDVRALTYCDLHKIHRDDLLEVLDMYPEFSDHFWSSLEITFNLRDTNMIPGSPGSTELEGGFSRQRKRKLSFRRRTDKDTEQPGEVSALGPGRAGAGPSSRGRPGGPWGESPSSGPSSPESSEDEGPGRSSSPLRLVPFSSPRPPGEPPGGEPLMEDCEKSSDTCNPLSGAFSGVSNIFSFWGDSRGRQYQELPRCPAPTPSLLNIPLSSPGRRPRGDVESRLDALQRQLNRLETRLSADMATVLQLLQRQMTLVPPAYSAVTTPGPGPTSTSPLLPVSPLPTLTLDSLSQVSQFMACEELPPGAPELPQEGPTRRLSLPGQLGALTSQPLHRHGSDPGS
# Outline: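 HEK293FT cells grown in DMEM with 10% FBS at 37 °C, 5% CO2. Co-transfected with human KV11.1 and KCNE1 plasmids, then plated on poly-D-lysine coverslips. Test compound applied at 10 nmol/L–1 μmol/L under whole-cell voltage clamp: 1 kHz filter, >70% series-resistance compensation, P/4 leak subtraction. Pulses of 2.5 s from −80 to 20 mV; tail current recorded at −60 mV. IC50 from variable-slope log(inhibitor)–response fit.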
# [5] = molecular target: human CaV1.2 α1C cardiac isoform (Homo sapiens, UniProt Q13936); assay: Whole-cell patch clamp, CaV1.2 peak current in transfected HEK293FT cells; format: cell-based
# hiPSC-CMs = assay: BTB variability in hiPSC-CMs; format: cell-based, human; details: hiPSC-CM, 1 μmol/L
# Outline: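 Cardiomyocytes from hiPSC made by viral-free reprogramming of human foreskin fibroblasts. Exposed to test compound (0–10 μmol/L); MEA field potentials recorded 5 min at baseline and 5 min after dosing. Successive RR intervals plotted as Poincaré plots, giving SD1 (STVRR) and SD2 (LTVRR). One experiment in triplicate, mean ± SEM; groups compared with control by one-way ANOVA and Dunnett's test.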
# CYP3A4 [6] = molecular target: T1, CYP3A4 (Homo sapiens, UniProt P08684); assay: Metabolic stability, substrate depletion, rCYP3A4; format: in vitro ADME
# T1 sequence (P08684 whole entry): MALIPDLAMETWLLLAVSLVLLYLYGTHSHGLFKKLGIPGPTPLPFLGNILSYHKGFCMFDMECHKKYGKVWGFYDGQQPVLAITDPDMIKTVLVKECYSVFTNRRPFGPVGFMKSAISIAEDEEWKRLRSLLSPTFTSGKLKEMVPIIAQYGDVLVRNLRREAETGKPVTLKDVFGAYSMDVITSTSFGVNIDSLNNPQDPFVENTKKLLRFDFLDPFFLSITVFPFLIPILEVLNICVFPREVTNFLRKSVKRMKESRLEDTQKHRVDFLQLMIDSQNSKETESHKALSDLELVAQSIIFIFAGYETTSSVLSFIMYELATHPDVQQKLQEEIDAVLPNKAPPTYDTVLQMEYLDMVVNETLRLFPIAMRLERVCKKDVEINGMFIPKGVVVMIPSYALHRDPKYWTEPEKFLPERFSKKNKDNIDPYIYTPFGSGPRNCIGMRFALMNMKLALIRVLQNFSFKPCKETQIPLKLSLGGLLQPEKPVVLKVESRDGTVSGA
# Outline: (§1)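 Substrate depletion. Test compound at 1 μmol/L incubated with NADPH generating system (NADP+, glucose 6-phosphate, glucose-6-phosphate dehydrogenase) and one enzyme source: human liver microsomes 0.5 mg/mL, rCYP3A4 10 pmol/mL or rCYP3A5 10 pmol/mL. Aliquots at set times quenched in ice-cold ACN with internal standard; parent measured by LC–MS/MS. Percent remaining versus time fitted to one-phase decay for CLint.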
# CYP3A5 [7] = molecular target: T2, CYP3A5 (Homo sapiens, UniProt P20815); assay: Mechanism-based inactivation of CYP3A5, rivaroxaban as probe substrate; format: biochemical
# T2 sequence (P20815 whole entry): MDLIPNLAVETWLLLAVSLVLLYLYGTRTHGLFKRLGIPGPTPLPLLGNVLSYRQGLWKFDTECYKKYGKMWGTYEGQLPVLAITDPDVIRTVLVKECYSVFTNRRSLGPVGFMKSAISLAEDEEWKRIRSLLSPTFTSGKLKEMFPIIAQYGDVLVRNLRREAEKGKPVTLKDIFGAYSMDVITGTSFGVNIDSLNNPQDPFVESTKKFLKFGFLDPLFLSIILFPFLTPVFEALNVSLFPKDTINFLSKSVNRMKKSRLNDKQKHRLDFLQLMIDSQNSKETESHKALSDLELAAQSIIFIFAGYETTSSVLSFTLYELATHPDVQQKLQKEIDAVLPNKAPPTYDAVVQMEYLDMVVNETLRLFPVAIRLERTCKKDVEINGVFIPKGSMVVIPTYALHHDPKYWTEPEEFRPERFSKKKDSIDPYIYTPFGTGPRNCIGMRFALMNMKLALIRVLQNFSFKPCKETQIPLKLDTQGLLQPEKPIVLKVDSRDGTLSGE
# Outline: (§2)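 Two-step inactivation assay. Recombinant CYP3A4 or CYP3A5 (20 pmol/mL) pre-incubated at 37 °C with test compound (0–20 μmol/L) and NADPH system in potassium phosphate buffer. At set times, aliquots diluted 20-fold into rivaroxaban plus NADPH regenerating system and incubated 2 h. ACN quench; rivaroxaban morpholinone product measured by LC–MS/MS. kobs from log % activity versus time; kinact and KI from kobs versus concentration; n = 3, mean ± SEM.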
# CYP2J2 [8] = molecular target: T3, CYP2J2 (Homo sapiens, UniProt P51589); assay: in vitro; format: in vitro ADME
# T3 sequence (P51589 1-502): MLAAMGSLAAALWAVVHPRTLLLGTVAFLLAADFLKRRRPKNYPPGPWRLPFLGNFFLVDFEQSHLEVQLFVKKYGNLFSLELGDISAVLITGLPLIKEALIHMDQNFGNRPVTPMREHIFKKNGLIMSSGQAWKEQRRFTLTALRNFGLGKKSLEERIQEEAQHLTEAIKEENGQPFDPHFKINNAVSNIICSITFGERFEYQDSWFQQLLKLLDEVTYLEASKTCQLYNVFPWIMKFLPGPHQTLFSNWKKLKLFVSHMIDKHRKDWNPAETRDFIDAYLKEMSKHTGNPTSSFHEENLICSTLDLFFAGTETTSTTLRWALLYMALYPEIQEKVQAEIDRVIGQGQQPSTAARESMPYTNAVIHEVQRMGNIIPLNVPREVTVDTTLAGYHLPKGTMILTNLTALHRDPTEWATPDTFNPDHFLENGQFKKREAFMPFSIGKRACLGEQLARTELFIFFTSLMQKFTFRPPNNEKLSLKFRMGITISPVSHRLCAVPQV
# CYP2J2 [9] = molecular target: T3, CYP2J2; assay: in vitro; format: biochemical
# [10] = Metabolic stability, substrate depletion, HLM; format: in vitro ADME; details: human, human liver microsomes
# Outline: as §1
# CYP2J2 [11] = molecular target: T3, CYP2J2; format: biochemical; details: CYP2J2-mediated astemizole O-desmethylation
# CYP3A5 [12] = molecular target: T2, CYP3A5; assay: Metabolic stability, substrate depletion, rCYP3A5; format: in vitro ADME
# Outline: as §1
# CYP2J2 [13] = molecular target: T3, CYP2J2; format: biochemical; details: co-incubation 2 h with NADPH
# [14] = Aqueous kinetic solubility; format: physicochemical; details: universal aqueous buffer, pH 7.4
# Outline: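 Kinetic solubility: test compound from 10 mmol/L DMSO stock diluted into universal aqueous buffer, pH 7.4 (1% DMSO, v/v), then sonicated. Run in 3 filter-plate wells, agitated 24 h at 250 rpm at room temperature and filtered. Filtrate brought to 80:20 buffer/ACN. Solubility estimated from UV absorbance at 300 nm.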
# CYP3A4 [15] = molecular target: T1, CYP3A4; assay: Mechanism-based inactivation of CYP3A4, rivaroxaban as probe substrate; format: biochemical
# Outline: as §2
# H9c2 cells = assay: Concurrent cytotoxicity and ATP depletion; format: cell-based, rat; details: 6 h
# [16] = hydrochloride 3 mg/kg i.v., conscious dogs
compound,measurement,setting,value
CCCCc1oc2ccccc2c1C(=O)c1cc(I)c(OCCN(CC)CC)c(I)c1 [Amiodarone],"spontaneous AF recurrence, time after the termination of AF","[1]; hydrochloride 3 mg/kg i.v., animal #1",5.2 h
same,time of AF termination after the start of administration (individual animals),[1]; [16],7.7 h and 5.9 h
same,atrial effective refractory period prolongation,[2],-3 ms
same,inter-atrial conduction time prolongation,[2],+1 ms
same,peak increment of STVQT,[3],1.05 ± 0.41 ms
CCCCc1oc2ccc(NS(C)(=O)=O)cc2c1C(=O)c1ccc(OCCCN(CCCC)CCCC)cc1 [Dronedarone],Papp at 16 h,[4],3.46 ×10⁻⁶ cm/s
same,IC50,human NaV1.5 channel,3.41 µM
same,IC50,hKV11.1 (hERG) channel,0.16 µM
same,IC50,[5],1.96 µM
same,"long-term variability (LTVRR), fold compared to poyendarone",hiPSC-CMs,3 fold
same,"short-term variability (STVRR), fold compared to poyendarone",hiPSC-CMs,4 fold
same,half-life at 1 μmol/L,"CYP3A4 [6]; human, recombinant CYP3A4 (rCYP3A4)",8.05 min
same,"Intrinsic clearance, CLint",CYP3A4 [6]; rCYP3A4,0.86 µL/min/pmol
same,kinact/KI,"CYP3A5 [7]; CYP3A5, rivaroxaban substrate",0.000121 M⁻¹ s⁻¹
same,KI,"CYP3A5 [7]; CYP3A5, rivaroxaban substrate, mean ± SEM",4.44 ± 1.76 µM
same,kinact,"CYP3A5 [7]; human, recombinant CYP3A5 (rCYP3A5), probe rivaroxaban",0.000538 s⁻¹
same,animals in which persistent AF was terminated,"[1]; hydrochloride 3 mg/kg i.v. over 30 s, conscious dogs, 21 h observation",2 out of 4
same,time of AF termination after the start of administration (individual animals),[1]; [16],5.2 h and 10.6 h
same,half-life at 1 μmol/L,"CYP2J2 [8]; human, recombinant enzyme",3.95 min
same,"Intrinsic clearance, CLint",CYP2J2 [8]; rCYP2J2,0.88 µL/min/pmol
same,kinact/KI,"CYP2J2 [9]; CYP2J2, rivaroxaban substrate",7.85e-05 M⁻¹ s⁻¹
same,KI,"CYP2J2 [9]; CYP2J2, rivaroxaban substrate, mean ± SEM",8.47 ± 3.96 µM
same,kinact,CYP2J2 [9]; human,0.000667 s⁻¹
same,MBI of CYP2J2-mediated rivaroxaban hydroxylation (in words),CYP2J2 [9]; rivaroxaban as probe substrate,potently inactivated
same,atrial effective refractory period prolongation,[2],+4 ms
same,inter-atrial conduction time prolongation,[2],+13 ms
same,half-life at 1 μmol/L,[10],10.4 min
same,microsomal CLint at 1 μmol/L,[10],13.3 µL/min/mg
same,kinact/KI,CYP2J2 [11],8300 M⁻¹ s⁻¹
same,half-life at 1 μmol/L,"CYP3A5 [12]; human, recombinant CYP3A5 (rCYP3A5)",12.2 min
same,"Intrinsic clearance, CLint",CYP3A5 [12]; rCYP3A5,0.57 µL/min/pmol
same,inhibition of CYP2J2-mediated AA metabolism to EETs (in words),CYP2J2 [13],inhibits CYP2J2-mediated AA metabolism in a concentration-dependent manner
same,solubility at 24 h,[14],3.22 ± 0.34 µg/mL
same,kinact/KI,CYP3A4 [15],8.42e-05 M⁻¹ s⁻¹
same,kinact/KI,CYP3A4 [15]; as printed in text,83.3 M⁻¹ s⁻¹
same,KI,CYP3A4 [15]; mean ± SEM,5.3 ± 2.95 µM
same,period after administration with increased STVQT,[3],0.5 to 12 h
same,STVQT relative to the critical border for early afterdepolarization,[3]; throughout observation period,intermittently elevated STVQT
same,peak increment of STVQT,[3],3.06 ± 0.80 ms
same,fold higher cytotoxicity than poyendarone,H9c2 cells,22 fold
same,fold more potent decrease of intracellular ATP than poyendarone,H9c2 cells,13 fold
